{"source": "paper PMC4834983", "about": "(Journal of medicinal chemistry, 2015)", "key": {"pStat3 [1]": {"system": "pStat3", "test": "Immunoblotting of pStat3 in patient-derived xenograft cells", "type": "cell-based, human", "conditions": "5 μM, 3 h", "summary_of_the_method": "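Glioma patient-derived xenograft G22 cells (DMEM, 5–10% heat-inactivated FBS) given 5 μM test compound for 0–24 h. Whole-cell lysates immunoblotted for pStat3 and Stat3, with GAPDH as loading reference.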"}, "pYStat3": {"system": "pYStat3", "test": "Immunoblotting of pStat3 in treated U251MG cells", "type": "cell-based, human", "conditions": "5 μM, glioma cells, immunoblotting", "summary_of_the_method": "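Whole-cell lysates from U251MG cells given test compound at 5 μM for 0–24 h, or at 0–5 μM for 2 h. Immunoblotted for pY705Stat3 and total Stat3, with GAPDH as loading reference.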"}, "NIH3T3 cells": {"system": "NIH3T3 cells", "test": "Colony survival assay", "type": "cell-based, mouse", "conditions": "2.5 μM or less", "summary_of_the_method": "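Cells seeded as single cells at 250 per well and treated once the next day with test compound (0–5 μM) for 72 h. Grown until large colonies were visible: 1 week for NIH3T3, 2 weeks for U251MG. Colonies stained with crystal violet for 4 h and counted.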"}, "pStat5": {"system": "pStat5", "test": "Immunoblotting, EGF-stimulated NIH3T3/hEGFR fibroblasts", "type": "cell-based, mouse", "conditions": "5 μM pre-treatment", "summary_of_the_method": "(§1)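 NIH3T3/hEGFR fibroblasts pretreated with or without 5 μM test compound for 3 h, then stimulated with 1 μg/ml EGF for 12 min. Whole-cell lysates, equal total protein, immunoblotted for pStat1/Stat1, pStat5/Stat5 and pErk1/2/Erk1/2.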"}, "[2]": {"system": "protein tyrosine phosphatase (PTP)1B", "test": "Immunoblotting, U251MG glioma cells", "type": "cell-based, human", "conditions": "5 μM", "summary_of_the_method": "(§2)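 U251MG cells given 5 μM test compound for 0–24 h. Whole-cell lysates of equal total protein immunoblotted for pErk1/2, Erk1/2, pS-Akt, Akt, pJAK2, JAK2, SOCS3 and PTP1B, with β-actin or GAPDH as loading reference.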"}, "U251MG cells [3]": {"system": "U251MG cells", "test": "Scratch assay for migration", "type": "cell-based, human", "conditions": "5 μM, 19-h treatment", "summary_of_the_method": "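Sub-confluent U251MG monolayers wounded with pipette tips and treated once with test compound (0–5 μM) or DMSO vehicle. Cells allowed to migrate into the denuded area over 19 h, then imaged by microscopy at 10×.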"}, "U251MG cells [4]": {"system": "U251MG cells", "test": "Cell cycle distribution analysis", "type": "cell-based, human", "conditions": "15 h treatment", "summary_of_the_method": "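U251MG cells synchronised by double thymidine block (2 mM) and released for 9 h, then given DMSO or 8 μM test compound for 15 h. Fixed overnight at −20 °C in 70% ethanol/3% FBS in PBS. Stained in PI/RNase buffer for 15 min at room temperature, then DNA content measured by flow cytometry.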"}, "[5]": {"test": "Body weights and signs of toxicity in tumor-bearing mice", "type": "in vivo", "conditions": "2 mg/kg, oral gavage, 33 days"}, "Stat1:Stat1": {"target": "T1, Stat1:Stat1 (Mus musculus, UniProt P42225)", "T1 sequence (P42225 2-749 limits assumed)": "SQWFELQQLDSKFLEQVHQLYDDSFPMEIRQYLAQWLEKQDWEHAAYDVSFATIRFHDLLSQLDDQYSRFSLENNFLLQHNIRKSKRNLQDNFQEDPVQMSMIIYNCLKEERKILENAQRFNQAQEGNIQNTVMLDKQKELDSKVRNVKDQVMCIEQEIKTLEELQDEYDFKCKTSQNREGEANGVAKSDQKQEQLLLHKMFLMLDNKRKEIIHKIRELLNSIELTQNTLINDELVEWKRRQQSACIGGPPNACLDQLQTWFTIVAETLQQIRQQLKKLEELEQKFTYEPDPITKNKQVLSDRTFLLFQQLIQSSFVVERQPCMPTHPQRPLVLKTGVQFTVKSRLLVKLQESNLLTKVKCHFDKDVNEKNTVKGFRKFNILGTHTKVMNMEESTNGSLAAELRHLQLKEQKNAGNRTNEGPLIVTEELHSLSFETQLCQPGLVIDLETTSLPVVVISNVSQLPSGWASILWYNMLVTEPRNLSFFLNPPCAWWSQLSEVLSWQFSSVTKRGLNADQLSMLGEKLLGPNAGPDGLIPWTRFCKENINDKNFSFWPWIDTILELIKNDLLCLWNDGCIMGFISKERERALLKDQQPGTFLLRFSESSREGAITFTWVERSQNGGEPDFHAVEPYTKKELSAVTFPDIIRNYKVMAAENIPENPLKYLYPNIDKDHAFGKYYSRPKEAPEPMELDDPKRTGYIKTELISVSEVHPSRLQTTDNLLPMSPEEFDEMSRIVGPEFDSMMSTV", "test": "Cell-free EMSA, EGF-stimulated NIH3T3/hEGFR nuclear extracts", "type": "biochemical", "conditions": "5 μM, 30 min pre-incubation", "summary_of_the_method": "(§3)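 Nuclear extracts from EGF-stimulated NIH3T3/hEGFR fibroblasts, containing active Stat1, Stat3 and Stat5, preincubated with 5 μM test compound for 30 min at room temperature. Then incubated 30 min with 32P-labelled probe before EMSA: hSIE (Stat1/Stat3 binding) or MGFe (bovine β-casein element; Stat1/Stat5 binding). STAT:DNA bands quantified as percent of control.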"}, "SF295 cells": {"system": "SF295 cells", "test": "CyQuant cell proliferation assay", "type": "cell-based", "conditions": "Homo sapiens, SF-295, 72 h, read-out: IC50 cell proliferation SF295", "summary_of_the_method": "(§4)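 CyQuant DNA-dye proliferation assay on cultured cells after 72 h exposure to test compound. Viability expressed relative to DMSO-treated control cells.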"}, "G10 cells": {"system": "G10 cells", "test": "Growth of glioma patient-derived xenograft cells in vitro", "type": "cell-based", "conditions": "Homo sapiens, read-out: inhibitory activity against growth of G10 cells"}, "MCF-7 cells": {"system": "MCF-7 cells", "test": "CyQuant cell proliferation assay", "type": "cell-based", "conditions": "Homo sapiens, MCF7, 72 h, read-out: IC50 cell proliferation MCF-7", "summary_of_the_method": "as §4"}, "pStat3 [6]": {"system": "pStat3", "test": "Immunoblots of tumor tissue lysates from treated mice", "type": "in vivo, mouse", "conditions": "four-to-five cases out of six", "summary_of_the_method": "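After oral dosing, lysates of residual subcutaneous U251MG tumour tissue from treated and 1% DMSO vehicle mice. Immunoblotted for pStat3 and Stat3, with GAPDH as loading reference.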"}, "G22 cells": {"system": "G22 cells", "test": "Growth of glioma patient-derived xenograft cells in vitro", "type": "cell-based", "conditions": "Homo sapiens, read-out: inhibitory activity against growth of G22 cells"}, "[7]": {"system": "suppressors of cytokine signaling (SOCS)3", "test": "Immunoblotting, U251MG glioma cells", "type": "cell-based, human", "conditions": "5 μM", "summary_of_the_method": "as §2"}, "pErk1/2MAPK": {"system": "pErk1/2MAPK", "test": "Immunoblotting, EGF-stimulated NIH3T3/hEGFR fibroblasts", "type": "cell-based, mouse", "conditions": "5 μM pre-treatment", "summary_of_the_method": "as §1"}, "Stat3": {"system": "Stat3", "test": "Stat3 DNA-binding activity/EMSA of nuclear extracts from treated glioma cells", "type": "cell-based, human", "conditions": "5 μM, glioma cells, EMSA"}, "U251MG cells [8]": {"system": "U251MG cells", "test": "BrdU incorporation assay", "type": "cell-based, human", "conditions": "5 μM, at 24 h", "summary_of_the_method": "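U251MG cells on glass coverslips exposed to DMSO or 5 μM test compound for 3–24 h. BrdU (10 micromolar) added for the final 2 h. Fixed in 4% paraformaldehyde for 10 min, stained with anti-BrdU antibody and counterstained with DAPI. Imaged by fluorescence microscopy, and cells counted.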"}, "Stat5:Stat5": {"system": "Stat5:Stat5", "test": "Cell-free EMSA, EGF-stimulated NIH3T3/hEGFR nuclear extracts, MGFe probe", "type": "biochemical, mouse", "conditions": "5 μM, 30 min pre-incubation", "summary_of_the_method": "as §3"}}}
{"molecule": "C/C=C(\\C)C(=O)OCC1=C2/C(=C\\[C@@]3(C)CC[C@](O)(O3)[C@H](C)C[C@@H]2O)OC1=O", "note": "[Compound 22]", "values": [{"measurement": "effect on Phospho-Stat3 in G22 cells", "setting": "pStat3 [1]", "result": "strongly inhibited"}, {"measurement": "effect on pStat3 in treated tumor cells", "setting": "pYStat3", "result": "strongly inhibited"}, {"measurement": "effects on NIH3T3 colony numbers", "setting": "NIH3T3 cells", "result": "moderate or none"}, {"measurement": "effect on EGF-stimulated pStat5 levels", "setting": "pStat5", "result": "no effect"}, {"measurement": "effect on PTP1B levels", "setting": "[2]", "result": "no effects"}, {"measurement": "migration into the denuded area", "setting": "U251MG cells [3]", "result": "slowed migration"}, {"measurement": "cell cycle distribution", "setting": "U251MG cells [4]", "result": "induced G2/M accumulation"}, {"measurement": "body weights or obvious signs of toxicity", "setting": "[5]", "result": "No significant changes"}, {"measurement": "effect on Stat1:Stat1 activity, cell-free EMSA", "setting": "Stat1:Stat1", "result": "weak effects"}, {"measurement": "IC50", "setting": "SF295 cells", "result": "7.4 to 18.3", "unit": "µM"}, {"measurement": "inhibition at 5 µM", "setting": "G10 cells", "result": "45 to 60", "unit": "%"}, {"measurement": "IC50", "setting": "MCF-7 cells", "result": "4.8 to 9.6", "unit": "µM"}, {"measurement": "pStat3 and Stat3 levels in residual tumor tissues", "setting": "pStat3 [6]", "result": "lower"}, {"measurement": "inhibition at 5 µM", "setting": "G22 cells", "result": "45 to 60", "unit": "%"}, {"measurement": "effect on SOCS3 levels", "setting": "[7]", "result": "no effects"}, {"measurement": "effect on EGF-stimulated pErk1/2MAPK levels", "setting": "pErk1/2MAPK", "result": "no effect"}, {"measurement": "effect on Stat3 DNA-binding activity in treated tumor cells", "setting": "Stat3", "result": "strongly inhibited"}, {"measurement": "cell proliferation measured by BrdU incorporation", "setting": "U251MG cells [8]", "result": "significantly impaired"}, {"measurement": "effect on Stat5:Stat5 activity, cell-free EMSA", "setting": "Stat5:Stat5", "result": "weak effects"}]}
